Calls of active or inactive are those of the source. The calls are words filed in the database; no cut-off is given here.
Key:
[1] = target: T1, P2X purinoceptor 7 (Homo sapiens) (UniProt Q99572); assay: Antagonist activity at human P2X7 receptor expressed in HEK293 cells assessed as inhibition of BzATP-induced ethidium bromide uptake at 10 uM after 120 mins by fluorimetric analysis; format: cell-based
T1 sequence (whole entry): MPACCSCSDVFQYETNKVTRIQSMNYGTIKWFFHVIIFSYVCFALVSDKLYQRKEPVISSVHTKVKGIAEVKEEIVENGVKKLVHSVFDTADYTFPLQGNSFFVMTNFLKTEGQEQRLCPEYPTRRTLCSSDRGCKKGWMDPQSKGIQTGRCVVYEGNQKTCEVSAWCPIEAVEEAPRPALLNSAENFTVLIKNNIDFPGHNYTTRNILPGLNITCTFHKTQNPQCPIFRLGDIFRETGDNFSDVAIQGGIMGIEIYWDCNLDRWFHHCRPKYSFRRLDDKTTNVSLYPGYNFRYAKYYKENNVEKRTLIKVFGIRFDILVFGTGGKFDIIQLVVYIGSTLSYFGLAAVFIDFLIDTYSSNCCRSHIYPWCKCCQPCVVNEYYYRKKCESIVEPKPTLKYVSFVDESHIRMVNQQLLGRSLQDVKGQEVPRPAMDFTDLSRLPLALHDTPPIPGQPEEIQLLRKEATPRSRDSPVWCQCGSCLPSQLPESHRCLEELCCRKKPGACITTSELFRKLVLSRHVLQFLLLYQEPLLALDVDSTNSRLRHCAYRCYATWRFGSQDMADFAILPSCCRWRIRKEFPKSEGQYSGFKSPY
In short: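 HEK293 cells stably expressing hP2X7 were grown in DMEM with 10% FBS, trypsinized and resuspended at 2.5×10^6 cells/mL in HEPES/N-methyl-D-glucamine/KCl/glucose/0.5 mM CaCl2 buffer, pH 7.4, with 100 μM ethidium bromide. Cells were added at 2×10^5 per well to BzATP. After 120 min at 37 °C, ethidium fluorescence was read at ex 530 / em 590 nm.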

[2] = target: T2, P2X purinoceptor 3 (Homo sapiens) (UniProt P56373); assay: Antagonist activity at human recombinant P2X3 receptor expressed in Xenopus oocytes assessed as inhibition of ATP-induced ion current at 100 nM incubated for 20 mins prior to ATP-induction by two-electrode voltage clamp assay; format: cell-based; details: Oocyte
T2 sequence (whole entry): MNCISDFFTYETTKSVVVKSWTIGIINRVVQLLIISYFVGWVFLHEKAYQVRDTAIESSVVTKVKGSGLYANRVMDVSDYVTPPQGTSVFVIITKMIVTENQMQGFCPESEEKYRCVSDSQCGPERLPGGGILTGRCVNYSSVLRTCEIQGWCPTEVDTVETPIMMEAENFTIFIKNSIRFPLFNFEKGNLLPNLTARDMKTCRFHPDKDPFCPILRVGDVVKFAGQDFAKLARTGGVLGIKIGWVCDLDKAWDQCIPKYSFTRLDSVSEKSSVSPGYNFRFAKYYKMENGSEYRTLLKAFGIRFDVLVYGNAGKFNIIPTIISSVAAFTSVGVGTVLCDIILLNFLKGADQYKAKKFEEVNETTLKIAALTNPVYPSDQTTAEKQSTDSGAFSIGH
In short: (§1)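 Defolliculated Xenopus oocytes were injected with mouse P2X1 or human P2X3 cRNA (40 nL, 1 μg/mL), held 24 h at 18 °C in Barth's solution, then stored at 4 °C for up to 12 days. Two-electrode voltage clamp was run at Vh −70 mV with superfusion of Ringer's solution (pH 7.5, 18 °C). Compound was applied 20 min before 2 μM ATP (60–120 s), followed by 20 min washout. Mean ± SEM, n = 4 oocyte batches.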

[3] = target: T3, P2X purinoceptor 1 (Mus musculus) (UniProt P51576); assay: Antagonist activity at mouse recombinant P2X1 receptor expressed in Xenopus oocytes assessed as inhibition of ATP-induced ion current at 100 nM incubated for 20 mins prior to ATP-induction by two-electrode voltage clamp assay; format: cell-based; details: Oocyte; in short: as §1
T3 sequence (whole entry): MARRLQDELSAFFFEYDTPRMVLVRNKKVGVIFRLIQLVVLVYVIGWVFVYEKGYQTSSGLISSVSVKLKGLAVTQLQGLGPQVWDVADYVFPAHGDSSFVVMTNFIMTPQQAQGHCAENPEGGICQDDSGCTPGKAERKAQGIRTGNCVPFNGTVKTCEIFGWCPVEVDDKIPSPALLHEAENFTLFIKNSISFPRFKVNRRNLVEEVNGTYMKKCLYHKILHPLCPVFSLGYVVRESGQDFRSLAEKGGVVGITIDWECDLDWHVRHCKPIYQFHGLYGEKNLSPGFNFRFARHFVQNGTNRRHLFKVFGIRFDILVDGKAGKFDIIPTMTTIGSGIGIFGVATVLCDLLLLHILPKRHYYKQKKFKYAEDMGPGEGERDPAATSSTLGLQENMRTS

[4] = target: T4, P2X purinoceptor 1 (Homo sapiens, UniProt P51575); assay: Antagonist activity at P2X1 receptor (unknown origin)
T4 sequence (P51575 whole entry): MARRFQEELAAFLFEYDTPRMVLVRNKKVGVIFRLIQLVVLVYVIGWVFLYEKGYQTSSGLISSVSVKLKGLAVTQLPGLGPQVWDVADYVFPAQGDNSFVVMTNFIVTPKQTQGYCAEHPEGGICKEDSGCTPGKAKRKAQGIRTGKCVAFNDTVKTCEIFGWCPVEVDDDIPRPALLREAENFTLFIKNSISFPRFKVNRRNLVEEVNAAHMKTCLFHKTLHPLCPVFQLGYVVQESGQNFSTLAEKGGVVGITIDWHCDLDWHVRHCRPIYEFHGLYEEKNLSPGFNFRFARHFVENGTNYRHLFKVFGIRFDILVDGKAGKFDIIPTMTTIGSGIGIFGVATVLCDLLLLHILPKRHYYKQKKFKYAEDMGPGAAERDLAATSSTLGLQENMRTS

[5] = target: T2, P2X purinoceptor 3 (Homo sapiens); assay: Antagonist activity at human recombinant P2X3 receptor expressed in Xenopus oocytes assessed as inhibition of ATP-induced ion current at 10 uM incubated for 20 mins prior to ATP-induction by two-electrode voltage clamp assay; format: cell-based; details: Oocyte; in short: as §1
[6] = target: T3, P2X purinoceptor 1 (Mus musculus); assay: Antagonist activity at mouse recombinant P2X1 receptor expressed in Xenopus oocytes assessed as inhibition of ATP-induced ion current at 10 uM incubated for 20 mins prior to ATP-induction by two-electrode voltage clamp assay; format: cell-based; details: Oocyte; in short: as §1
[7] = Selectivity ratio of IC50 for mouse recombinant P2X1 receptor to IC50 for human recombinant P2X3 receptor
[8] = target: T5, P2X purinoceptor 3 (Homo sapiens, UniProt P56373); assay: Antagonist activity at human recombinant P2X3 receptor expressed in Xenopus oocytes assessed as inhibition of ATP-induced ion current incubated for 20 mins prior to ATP-induction by two-electrode voltage clamp assay; format: cell-based, Oocyte; in short: as §1
T5 sequence (P56373 whole entry): T2 sequence (whole entry)

[9] = target: T6, P2X purinoceptor 1 (Mus musculus, UniProt P51576); assay: (§2) Antagonist activity at mouse recombinant P2X1 receptor expressed in Xenopus oocytes assessed as inhibition of ATP-induced ion current incubated for 20 mins prior to ATP-induction by two-electrode voltage clamp assay; format: cell-based, Oocyte; in short: as §1
T6 sequence (P51576 whole entry): T3 sequence (whole entry)

[10] = target: T3, P2X purinoceptor 1 (Mus musculus); assay: Antagonist activity at mouse recombinant P2X1 receptor expressed in Xenopus oocytes assessed as inhibition of ATP-induced ion current incubated for 20 mins prior to ATP-induction measured after compound washout by two-electrode voltage clamp assay; format: cell-based; details: Oocyte
In short: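 Oocytes expressing mP2X1 were superfused with compound for 20 min before 2 μM ATP. Reversibility was checked by recording the ATP current after washout (20 min wash between ATP applications). Recordings used two-electrode voltage clamp at −70 mV in Ringer's solution, pH 7.5, 18 °C.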

[11] = target: T3, P2X purinoceptor 1 (Mus musculus); assay: as §2; format: cell-based; details: Oocyte; in short: as §1
[12] = target: T7, P2X purinoceptor 7 (Homo sapiens, UniProt Q99572); assay: Antagonist activity at P2X7 receptor (unknown origin)
T7 sequence (Q99572 whole entry): T1 sequence (whole entry)

Compound	inhibition [1]	inhibition [2]	inhibition [3]	inhibition [5]	inhibition [6]	other results
Cc1nc(/N=N/c2ccc(S(=O)(=O)O)cc2)c(CCC(=O)O)c(C=O)c1O	< 50%	46.5%	41.8%	–	–	–
Cc1ncc(COP(=O)(O)O)c(C=O)c1O [PYRIDOXAL PHOSPHATE ANHYDROUS]	–	–	–	20.1%	13.2%	IC50 [4]: 10000 nM
Cc1nc(/N=N/c2ccc(C(=O)O)cc2)c(CCC(=O)O)c(C(=O)O)c1O	< 50%	25.7%	51.7%	–	–	–
Cc1nc(/N=N/c2cc(S(=O)(=O)O)ccc2S(=O)(=O)O)c(COP(=O)(O)O)c(C=O)c1O [ISOPPADS]	–	–	–	–	–	Ratio IC50 [7]: 0.3; IC50 [8]: 96.2 nM; IC50 [9]: 30.7 nM
Cc1nc(/N=N/c2cc(S(=O)(=O)O)ccc2S(=O)(=O)O)c(CCC(=O)O)c(C=O)c1O	< 50%	40.1%	58.6%	–	–	Ratio IC50 [7]: 0.7; inhibition [10]: inactive; inhibition [11]: Dose-dependent effect
Cc1ncc(CN(CCC(=O)O)Cc2ccccc2)c(C=O)c1O	–	–	–	inactive	inactive	–
Cc1ncc(CCC(=O)O)c(C(=O)O)c1O	–	–	–	15.2%	14.8%	–
Cc1nc(/N=N/c2ccc(C(=O)O)cc2)c(CCC(=O)O)c(C=O)c1O	< 50%	56.3%	48.5%	–	–	Ratio IC50 [7]: 1.6
Cc1ncc(/C=C/C(=O)O)c(C=O)c1O	–	–	–	9.3%	7.4%	–
Cc1ncc(CCC(=O)O)c(C=O)c1O	–	–	–	22.3%	19.5%	–
Cc1nc(/N=N/c2ccc(C(=O)O)cc2)c(COP(=O)(O)O)c(C=O)c1O	–	–	–	–	–	IC50 [12]: 600 nM
Cc1nc(/N=N/c2cc(S(=O)(=O)O)ccc2S(=O)(=O)O)c(CCC(=O)O)c(C(=O)O)c1O	< 50%	45.7%	60.2%	–	–	–
Cc1nc(/N=N/c2cc(S(=O)(=O)O)c3cc([N+](=O)[O-])cc(S(=O)(=O)O)c3c2)c(COP(=O)(O)O)c(C=O)c1O	–	–	–	–	–	IC50 [12]: 600 nM
Cc1ncc(CN(CCC(=O)O)Cc2ccccc2)c(C(=O)O)c1O	–	–	–	inactive	inactive	–
Cc1nc(/N=N/c2ccc(S(=O)(=O)O)cc2)c(CCC(=O)O)c(C(=O)O)c1O	< 50%	37.6%	57.6%	–	–	–
Cc1ncc(/C=C/C(=O)O)c(C(=O)O)c1O	–	–	–	inactive	inactive	–

Source: ChEMBL document CHEMBL2375299, “Synthesis and structure-activity relationships of carboxylic acid derivatives of pyridoxal as P2X receptor antagonists” (Bioorg Med Chem, 2013)
